According to ChEMBL document CHEMBL4196177, “Synthesis, Evaluation, and Structure-Activity Relationship Study of Lanosterol Derivatives To Reverse Mutant-Crystallin-Induced Protein Aggregation” (J Med Chem, 2018):
Calls of active or inactive are those of the source. The calls are words filed in the database; no cut-off is given here.

Key:
Format in all cases: cell-based
[1] = test system: T1, Beta-crystallin B2 (Homo sapiens), P43320 [V187E]; test: Inhibition of beta-crystallin B2 V187E mutant (unknown origin)-induced intracellular protein aggregation expressed in human HLE-B3 cells at 4 uM incubated for 6 to 8 hrs by fluorescence microscopy relative to untreated control
T1 sequence (whole entry): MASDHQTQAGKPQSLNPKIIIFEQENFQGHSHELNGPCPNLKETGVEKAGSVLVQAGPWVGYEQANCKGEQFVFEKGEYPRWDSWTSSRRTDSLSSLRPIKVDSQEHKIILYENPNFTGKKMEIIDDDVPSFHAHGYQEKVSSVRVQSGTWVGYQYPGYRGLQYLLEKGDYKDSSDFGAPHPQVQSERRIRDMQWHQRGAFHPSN

[2] = test system: T2, Alpha-crystallin B chain (Homo sapiens), P02511 [R120G]; test: Inhibition of alpha-crystallin B R120G mutant (unknown origin)-induced intracellular protein aggregation expressed in human HeLa cells at 4 uM incubated for 6 to 8 hrs by fluorescence microscopy relative to untreated control
T2 sequence (whole entry): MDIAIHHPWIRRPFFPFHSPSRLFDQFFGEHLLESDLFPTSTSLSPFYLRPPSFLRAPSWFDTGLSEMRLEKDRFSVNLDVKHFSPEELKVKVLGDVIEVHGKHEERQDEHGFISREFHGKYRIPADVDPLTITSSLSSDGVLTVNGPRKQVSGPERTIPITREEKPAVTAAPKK
Method in brief: (§1)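 Cells were transfected with mutant crystallin constructs using Lipofectamine 2000 and cultured for 16 h until the overexpressed mutants formed aggregates. Compounds were then added to the culture medium and incubated for 6~8 h. Aggregate dissolution was scored by fluorescence microscopy. For αB R120G, % inhibition at 0.4 and 4 µM was calculated against DMSO-treated cells; values are mean ± error.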

[3] = test system: T2, Alpha-crystallin B chain (Homo sapiens), P02511 [R120G]; test: Inhibition of alpha-crystallin B R120G mutant (unknown origin)-induced intracellular protein aggregation expressed in human HeLa cells at 0.4 uM incubated for 6 to 8 hrs by fluorescence microscopy relative to untreated control; method in brief: as §1
[4] = test system: T2, Alpha-crystallin B chain (Homo sapiens), P02511 [R120G]; test: Inhibition of alpha-crystallin B R120G mutant (unknown origin)-induced intracellular protein aggregation expressed in human HLE-B3 cells at 4 uM incubated for 6 to 8 hrs by fluorescence microscopy relative to untreated control; method in brief: as §1
[5] = test system: T2, Alpha-crystallin B chain (Homo sapiens), P02511 [R120G]; test: Inhibition of alpha-crystallin B R120G mutant (unknown origin)-induced intracellular protein aggregation expressed in human HLE-B3 cells at 0.4 uM incubated for 6 to 8 hrs by fluorescence microscopy relative to untreated control; method in brief: as §1
[6] = test system: T1, Beta-crystallin B2 (Homo sapiens), P43320 [V187E]; test: Inhibition of beta-crystallin B2 V187E mutant (unknown origin)-induced intracellular protein aggregation expressed in human HeLa cells at 4 uM incubated for 6 to 8 hrs by fluorescence microscopy relative to untreated control
[7] = test system: T1, Beta-crystallin B2 (Homo sapiens), P43320 [V187E]; test: Inhibition of beta-crystallin B2 V187E mutant (unknown origin)-induced intracellular protein aggregation expressed in human HeLa cells at 0.4 uM incubated for 6 to 8 hrs by fluorescence microscopy relative to untreated control
[8] = test system: T1, Beta-crystallin B2 (Homo sapiens), P43320 [V187E]; test: Inhibition of beta-crystallin B2 V187E mutant (unknown origin)-induced intracellular protein aggregation expressed in human HLE-B3 cells at 0.4 uM incubated for 6 to 8 hrs by fluorescence microscopy relative to untreated control
[9] = test system: T3, Gamma-crystallin C (Homo sapiens), P07315 [G129C]; test: Inhibition of gamma-crystallin C G129C mutant (unknown origin)-induced intracellular protein aggregation expressed in human HeLa cells at 4 uM incubated for 6 to 8 hrs by fluorescence microscopy relative to untreated control
T3 sequence (whole entry): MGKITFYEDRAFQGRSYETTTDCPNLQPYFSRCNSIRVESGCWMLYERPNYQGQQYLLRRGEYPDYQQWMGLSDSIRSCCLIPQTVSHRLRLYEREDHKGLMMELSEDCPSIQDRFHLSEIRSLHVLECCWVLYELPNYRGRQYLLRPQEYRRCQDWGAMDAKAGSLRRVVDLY

[10] = test system: T3, Gamma-crystallin C (Homo sapiens), P07315 [G129C]; test: Inhibition of gamma-crystallin C G129C mutant (unknown origin)-induced intracellular protein aggregation expressed in human HeLa cells at 0.4 uM incubated for 6 to 8 hrs by fluorescence microscopy relative to untreated control
[11] = test system: T3, Gamma-crystallin C (Homo sapiens), P07315 [G129C]; test: Inhibition of gamma-crystallin C G129C mutant (unknown origin)-induced intracellular protein aggregation expressed in human HLE-B3 cells at 4 uM incubated for 6 to 8 hrs by fluorescence microscopy relative to untreated control
[12] = test system: T3, Gamma-crystallin C (Homo sapiens), P07315 [G129C]; test: Inhibition of gamma-crystallin C G129C mutant (unknown origin)-induced intracellular protein aggregation expressed in human HLE-B3 cells at 0.4 uM incubated for 6 to 8 hrs by fluorescence microscopy relative to untreated control
[13] = test system: T4, Gamma-crystallin D (Homo sapiens), P07320 [W43R]; test: Inhibition of gamma-crystallin D W43R mutant (unknown origin)-induced intracellular protein aggregation expressed in human HeLa cells at 4 uM incubated for 6 to 8 hrs by fluorescence microscopy relative to untreated control
T4 sequence (whole entry): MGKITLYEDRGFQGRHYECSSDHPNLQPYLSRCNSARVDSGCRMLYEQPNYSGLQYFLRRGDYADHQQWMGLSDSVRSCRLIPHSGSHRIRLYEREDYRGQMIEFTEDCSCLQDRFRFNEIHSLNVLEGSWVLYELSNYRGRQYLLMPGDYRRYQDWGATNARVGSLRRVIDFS

[14] = test system: T4, Gamma-crystallin D (Homo sapiens), P07320 [W43R]; test: Inhibition of gamma-crystallin D W43R mutant (unknown origin)-induced intracellular protein aggregation expressed in human HeLa cells at 0.4 uM incubated for 6 to 8 hrs by fluorescence microscopy relative to untreated control
[15] = test system: T4, Gamma-crystallin D (Homo sapiens), P07320 [W43R]; test: Inhibition of gamma-crystallin D W43R mutant (unknown origin)-induced intracellular protein aggregation expressed in human HLE-B3 cells at 4 uM incubated for 6 to 8 hrs by fluorescence microscopy relative to untreated control
[16] = test system: T4, Gamma-crystallin D (Homo sapiens), P07320 [W43R]; test: Inhibition of gamma-crystallin D W43R mutant (unknown origin)-induced intracellular protein aggregation expressed in human HLE-B3 cells at […] incubated for 6 to 8 hrs by fluorescence microscopy relative to untreated control
[17] = test system: T5, Alpha-crystallin A chain (Homo sapiens), P02489 [Y118D]; test: Inhibition of alpha-crystallin A Y118D mutant (unknown origin)-induced intracellular protein aggregation expressed in human HeLa cells at 4 uM incubated for 6 to 8 hrs by fluorescence microscopy relative to untreated control
T5 sequence (whole entry): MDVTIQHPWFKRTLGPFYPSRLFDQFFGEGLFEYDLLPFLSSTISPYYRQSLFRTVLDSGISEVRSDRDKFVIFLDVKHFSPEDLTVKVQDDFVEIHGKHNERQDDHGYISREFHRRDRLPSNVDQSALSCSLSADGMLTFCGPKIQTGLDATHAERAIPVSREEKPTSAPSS

[18] = test system: T5, Alpha-crystallin A chain (Homo sapiens), P02489 [Y118D]; test: Inhibition of alpha-crystallin A Y118D mutant (unknown origin)-induced intracellular protein aggregation expressed in human HeLa cells at 0.4 uM incubated for 6 to 8 hrs by fluorescence microscopy relative to untreated control
[19] = test system: T5, Alpha-crystallin A chain (Homo sapiens), P02489 [Y118D]; test: Inhibition of alpha-crystallin A Y118D mutant (unknown origin)-induced intracellular protein aggregation expressed in human HLE-B3 cells at 4 uM incubated for 6 to 8 hrs by fluorescence microscopy relative to untreated control
[20] = test system: T5, Alpha-crystallin A chain (Homo sapiens), P02489 [Y118D]; test: Inhibition of alpha-crystallin A Y118D mutant (unknown origin)-induced intracellular protein aggregation expressed in human HLE-B3 cells at 0.4 uM incubated for 6 to 8 hrs by fluorescence microscopy relative to untreated control

For C[C@H](CCCC(C)(C)O)[C@H]1CC[C@@]2(C)C3=C(CC[C@]12C)[C@@]1(C)C[C@@H](F)[C@@H](O)C(C)(C)[C@@H]1CC3, the inhibition [1] was “Active”, the inhibition [2] was “Active” and the inhibition [3] was “Active”. The inhibition [4] was “Active”, the inhibition [5] was “Active” and the inhibition [6] was “Active”. The inhibition [7] was “Active”, the inhibition [8] was “Active” and the inhibition [9] was “Active”. The inhibition [10] was “Active”, the inhibition [11] was “Active” and the inhibition [12] was “Active”. For the same compound, the inhibition [13] was “Active”, the inhibition [14] was “Active” and the inhibition [15] was “Active”. For the same compound, the inhibition [16] was “Active”, the inhibition [17] was “Active” and the inhibition [18] was “Active”. For the same compound, the inhibition [19] was “Active” and the inhibition [20] was “Active”.

C[C@H](CCCC(C)(C)O)[C@H]1CC[C@@]2(C)C3=C(CC[C@]12C)[C@@]1(C)C[C@@H](F)[C@H](O)C(C)(C)[C@@H]1CC3 was tested, and the inhibition [1] was “Active”, the inhibition [2] was “Active” and the inhibition [3] was “Active”. The inhibition [4] was “Active”, the inhibition [5] was “Active” and the inhibition [6] was “Active”. The inhibition [7] was “Active”, the inhibition [8] was “Active” and the inhibition [9] was “Active”. The inhibition [10] was “Active”, the inhibition [11] was “Active” and the inhibition [12] was “Active”. The inhibition [13] was “Active”, the inhibition [14] was “Active” and the inhibition [15] was “Active”. For the same compound, the inhibition [16] was “Active”, the inhibition [17] was “Active” and the inhibition [18] was “Active”. For the same compound, the inhibition [19] was “Active” and the inhibition [20] was “Active”.

In the case of C[C@H](CCCC(C)(C)O)[C@H]1CC[C@@]2(C)C3=CC[C@H]4C(C)(C)[C@@H](O)CC[C@]4(C)C3=CC[C@]12C, the inhibition [1] was “Active”, the inhibition [2] was “Active” and the inhibition [3] was “Active”. For the same compound, the inhibition [4] was “Active”, the inhibition [5] was “Active” and the inhibition [6] was “Active”. For the same compound, the inhibition [7] was “Active”, the inhibition [8] was “Active” and the inhibition [9] was “Active”. The inhibition [10] was “Active”, the inhibition [11] was “Active” and the inhibition [12] was “Active”. The inhibition [13] was “Active”, the inhibition [14] was “Active” and the inhibition [15] was “Active”. The inhibition [16] was “Active”, the inhibition [17] was “Active” and the inhibition [18] was “Active”. For the same compound, the inhibition [19] was “Active” and the inhibition [20] was “Active”.

In the case of C[C@H](CCCC(C)(C)O)[C@H]1CC[C@@]2(C)C3=C(CC[C@]12C)[C@@]1(C)CCC(=O)C(C)(C)[C@@H]1CC3, the inhibition [1] was “Active”, the inhibition [2] was “Active” and the inhibition [3] was “Active”. The inhibition [4] was “Active”, the inhibition [5] was “Active” and the inhibition [6] was “Active”. The inhibition [7] was “Active”, the inhibition [8] was “Active” and the inhibition [9] was “Active”. For the same compound, the inhibition [10] was “Active”, the inhibition [11] was “Active” and the inhibition [12] was “Active”. For the same compound, the inhibition [13] was “Active”, the inhibition [14] was “Active” and the inhibition [15] was “Active”. The inhibition [16] was “Active”, the inhibition [17] was “Active” and the inhibition [18] was “Active”. The inhibition [19] was “Active” and the inhibition [20] was “Active”.

With C[C@H](CCCC(C)(C)O)[C@H]1CC[C@@]2(C)[C@@]34CC[C@H]5C(C)(C)/C(=N/O)CC[C@]5(C)[C@]3(CC[C@]12C)O4 the inhibition [1] was “inactive”, the inhibition [2] was “inactive” and the inhibition [3] was “inactive”. The inhibition [4] was “inactive”, the inhibition [5] was “inactive” and the inhibition [6] was “inactive”. The inhibition [7] was “inactive”, the inhibition [8] was “inactive” and the inhibition [9] was “inactive”. For the same compound, the inhibition [10] was “inactive”, the inhibition [11] was “inactive” and the inhibition [12] was “inactive”. The inhibition [13] was “inactive”, the inhibition [14] was “inactive” and the inhibition [15] was “inactive”. For the same compound, the inhibition [16] was “inactive”, the inhibition [17] was “inactive” and the inhibition [18] was “inactive”. The inhibition [19] was “inactive” and the inhibition [20] was “inactive”.

For C[C@H](CCCC(C)(C)O)[C@H]1CC[C@@]2(C)C3=C(CC[C@]12C)[C@@]1(C)CC[C@H](O)C(C)(C)[C@@H]1CC3, the inhibition [1] was “Active”, the inhibition [2] was “Active” and the inhibition [3] was “Active”. For the same compound, the inhibition [4] was “Active”, the inhibition [5] was “Active” and the inhibition [6] was “Active”. The inhibition [7] was “Active”, the inhibition [8] was “Active” and the inhibition [9] was “Active”. The inhibition [10] was “Active”, the inhibition [11] was “Active” and the inhibition [12] was “Active”. The inhibition [13] was “Active”, the inhibition [14] was “Active” and the inhibition [15] was “Active”. For the same compound, the inhibition [16] was “Active”, the inhibition [17] was “Active” and the inhibition [18] was “Active”. For the same compound, the inhibition [19] was “Active” and the inhibition [20] was “Active”.
